# Rows were chosen to be rich in hits. Some 3.7% of all compounds tested hit in one or more screens of this group.
# KCNK3 block – human KCNK3 channel inhibitors, primary screen, CHO cells, FluxOR thallium flux, B-score | B-score at 10 µM | FluxOR fluorescence; stronger effect = lower value | Potassium channel subfamily K member 3 (Homo sapiens), O14649 | hit rate 0.84% among 340,000;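 active = B-score under library mean minus 4 SD, starting fluorescence ratio at most library mean plus 5 SD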;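 note: more negative B-score means stronger inhibition of thallium flux through KCNK3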
# KCNK9 inh – KCNK9 potassium channel inhibitors, primary screen, HEK293 cells, thallium flux; hit rate 1.2% among 310,000; Potassium channel subfamily K member 9 (Homo sapiens), Q9NPC2; B-score at 10 µM; AID 488922, 2010; FluxOR thallium flux fluorescence; stronger effect = lower value;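 active = ratio B-score over 3 SD below the library mean, with starting fluorescence within 5 SD of its mean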;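 note: negative B-score means less thallium flux so channel inhibition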
# Target sequence (Q9NPC2 whole entry, looked up): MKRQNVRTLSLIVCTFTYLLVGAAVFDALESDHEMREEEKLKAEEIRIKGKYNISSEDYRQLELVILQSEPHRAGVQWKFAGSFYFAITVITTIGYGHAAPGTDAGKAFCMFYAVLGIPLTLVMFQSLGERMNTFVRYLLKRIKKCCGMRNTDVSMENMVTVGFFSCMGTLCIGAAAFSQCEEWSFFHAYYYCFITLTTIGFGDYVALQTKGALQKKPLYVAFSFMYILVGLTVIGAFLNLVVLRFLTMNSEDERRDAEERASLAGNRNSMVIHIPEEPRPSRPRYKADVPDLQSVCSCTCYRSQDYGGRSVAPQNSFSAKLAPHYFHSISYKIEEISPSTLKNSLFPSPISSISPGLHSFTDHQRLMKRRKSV
# Kir21 block – inhibitors of mouse Kir2.1 inward-rectifier potassium channel | B-score at 10 µM | hit rate 0.85% among 310,000 | HEK293-Kir2.1, FluxOR thallium flux fluorescence; stronger effect = lower value;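 active = fluorescence ratio B-score at or below minus 3 SD of library scores, with starting-brightness B-score within 2 SD, cut at about -4.2 in these data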;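 note: channel flux triggered by added potassium and thallium sulfate stimulus; B-score of peak minus minimum fluorescence over baseline after thallium stimulus; more negative B-score means stronger Kir2.1 block with less thallium influx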
# KCNQ1 act – potentiators or activators of KCNQ1 channel, primary screen, cell-based, thallium flux, high-throughput; Potassium voltage-gated channel subfamily KQT member 1 (Homo sapiens), P51787; CHO-K1 KCNQ1, thallium flux FluxOR fluorescence; stronger effect = higher value; B-score at 10 µM; hit rate 0.35% among 310,000;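 active = fluorescence ratio B-score, a plate-corrected score, at least three library SD, with initial intensity B-score within 5 SD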
#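 Medium – assay buffer, equal DMSO in all wells · Material – CHO-K1 cell line with stable KCNQ1 potassium channel expression · Signal – kinetic FluxOR thallium fluorescence, 10-s 1-Hz baseline, 110-s post-stimulus read · Compound – single concentration per compound, DMSO matched to controls · Schedule – 37 °C overnight plating, 90-min dark dye load, 20-min compound pretreatment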
# KCNQ1 inh – inhibitors of human KCNQ1 channel, primary screen, cell-based, thallium flux, high-throughput; AID 2642, 2010; hit rate 1.3% among 310,000; Potassium voltage-gated channel subfamily KQT member 1 (Homo sapiens), P51787; CHO-K1 KCNQ1, FluxOR thallium flux fluorescence; stronger effect = higher value; B-score at 10 µM;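 active = compounds whose thallium flux B-score, printed positive for inhibition, exceeds three library SD while starting fluorescence stays within three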;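 note: channel opened by potassium depolarization with thallium stimulus after 20 min compound exposure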
# hERG protect – hERG rescue from dofetilide block, primary screen, cell-based, CHO-hERG, FluxOR thallium flux, dofetilide IC70; Voltage-gated inwardly rectifying potassium channel KCNH2 (Homo sapiens), Q12809; dofetilide IC70 present; activation (rescue from dofetilide block), less the hit threshold, % at 10 µM; hit rate 0.51% among 310,000; AID 1511, 2009;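 active = activation above the mean of controls blocked by dofetilide plus 5 SD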;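 note: thallium influx through hERG after potassium depolarization seen as dye fluorescence rise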
# Numbers without * were called inactive; i = inactive; x = no result given.
SMILES,KCNK3 block,KCNK9 inh,Kir21 block,KCNQ1 act,KCNQ1 inh,hERG protect
C/C=C(/C)C(=O)O[C@@H]1c2c(ccc3ccc(=O)oc23)OC(C)(C)[C@@H]1OC(=O)/C(C)=C\C,i,-7.4*,0.43,i,i,-6
O=C(Oc1ccc(Br)cc1C(=S)N1CCCC1)c1ccccc1Cl,i,-8*,-0.98,i,i,-5
N#CC1=C(SCC(=O)NC23CC4CC(CC(C4)C2)C3)NC(=O)C(C#N)C12CCCCC2 (stereo unspecified),i,i,0.47,i,10*,-9
CCC1CCC2(CC1)NC(=O)N(CC(=O)N1CCc3ccccc31)C2=O (stereo unspecified),i,x,x,x,x,x
CC(c1cccs1)N(Cc1ccco1)C(=S)Nc1ccc(F)c(Cl)c1 (stereo unspecified),i,i,-0.25,i,10*,-15
CCCCCCc1cc2cc(-c3nnc(-c4cc(OC)c(OC)c(OC)c4)o3)c(=O)oc2cc1O,x,i,-3.9,i,15*,-10
CSC(SC)=C(C#N)C(=O)c1ccccc1,i,i,-4.4*,i,11*,-29
Cc1ccc(C)c(S(=O)(=O)N2CCN(C(=O)Cc3sc(C)nc3-c3ccc(F)cc3)CC2)c1,i,x,x,x,x,x
CN(/C=C/C(=C\C=[N+](C)c1ccccc1)OCCCS(=O)(=O)[O-])c1ccccc1,i,i,-4.6,i,6*,-19
COC(=O)c1ccccc1NC(=O)c1ccc(COc2ccccc2)o1,-10*,x,x,x,x,x
CCS(=O)(=O)C1=NN2C(=N)/C(=C\c3ccc(OS(=O)(=O)c4ccccc4)c(OC)c3)C(=O)N=C2S1,x,i,0.88,i,i,-30
O=C(Nc1cccc(S(=O)(=O)NC2=NCCC2)c1)c1ccccc1OC(F)F,i,i,0,i,i,-3
CC(=O)OCC(=O)C1CCC2C3CC=C4CC(O)CCC4(C)C3CCC12C (stereo unspecified),i,x,x,x,x,x
COc1ccc(C2c3ccc4ccccc4c3Oc3ncn(CCO)c(=N)c32)cc1 (stereo unspecified),i,i,-5.2*,i,i,-13
Clc1nssc1=Nc1ccc(Br)cc1,i,i,-1.1,i,i,-10
CCSc1nnc(-c2ccc(C)cc2)c2ccccc12,i,-7*,1.3,i,i,-12
Cc1ccc(S(=O)(=O)NCCC(=O)OCc2ccc([N+](=O)[O-])cc2)cc1C,i,i,-1.8,i,i,-10
OC1(C#CCCN2CCCCC2)c2ccccc2-c2ccccc21,i,i,0.06,i,i,3
CCCSc1nc(N)nc(-c2cccs2)c1C#N,i,-6.9*,-0.28,i,i,-11
Cc1cccc2cc(CNC3CCCC3)c(Cl)nc12,i,i,0.69,i,i,-11
COC(=O)c1ccccc1NC(=O)Cn1cnc2c(cnn2-c2ccccc2)c1=O,i,i,-0.3,i,i,4.8*
CN(Cc1ccccc1F)C(=O)c1sccc1-c1ccccc1,i,i,-12*,i,i,-12
Cc1ccc(NC(=O)CSCC(=O)Nc2cc(Cl)ccc2N2CCN(C)CC2)cc1,i,i,-5.2*,i,i,-10
CNC(=O)/C(C#N)=C/c1cccc(Oc2ccccc2)c1,i,i,-5.1*,i,i,-13
Cc1cc(C)c2c(=O)n(CC(=O)NCCCN3CCOCC3)sc2n1,i,i,0.98,i,i,-5
SMILES,KCNK3 block,KCNK9 inh,Kir21 block,KCNQ1 act,KCNQ1 inh,hERG protect
Cc1ccc(SCC(=O)N2N=CCC2c2ccccc2)cc1 (stereo unspecified),i,i,-4.1,i,i,-7
CCOC(=O)C(=O)Nc1ncc(Cl)s1,i,i,-0.13,i,i,-9
Cc1ccc(OCC(=O)OC(C)C(=O)NC2CCCCC2C)cc1C (stereo unspecified),i,x,x,x,x,x
O=C(O)CN1C(=O)/C(=C\c2cc(Br)ccc2OCc2ccc(Cl)cc2Cl)SC1=S,i,i,1.1,i,i,-13
O/N=C/c1cc(Cl)ccc1OCc1cccc2ccccc12,x,-11*,-0.97,i,7*,-10
CCOC(=O)c1c(N)sc(C(O)(C(F)(F)F)C(F)(F)F)c1-c1ccccc1,i,-7.5*,-0.86,i,i,-18
Cc1oc(-c2ccc(Cl)cc2)nc1CN1CCC(C(=O)NCCCN2CCOCC2)CC1,i,i,-4.6*,i,i,-6
CCOc1ccc(N=Nc2cc(C(C)C)ccc2O)cc1,i,i,1.6,i,i,9.1*
Cc1occc1C(=O)NNC(=O)c1ccc(Br)o1,i,i,0.25,i,i,-6
Nc1cc2c(cc1[N+](=O)[O-])OCCO2,i,i,1.4,i,i,-6
CCc1cccc(CC)c1NC(=S)NCC(c1cccnc1)N(C)C (stereo unspecified),i,i,0.07,i,i,-6
CN(C)CCCn1c(=O)n(CCc2ccccc2)c(=O)c2c3c(sc21)CCCCC3,i,i,-3,i,i,-12
O=C(NC(=S)Nc1ccccc1)c1csnn1,i,i,1.9,116*,i,63*
C=CCn1c(SCC(=O)c2ccc(Cl)cc2)nnc1-c1ccc2c(c1)OCO2,i,i,-5.4*,i,i,-17
O=C(/C(N=Nc1cccc([N+](=O)[O-])c1)=C(/O)c1ccc(Br)cc1)C(F)(F)F,x,-9.2*,-0.89,i,9*,-16
Cc1ccc(OCC(=O)OCC(=O)Nc2ccc3c(c2)OCO3)cc1C,i,x,x,x,x,x
CCCCNC(=S)Nc1ccccc1Cc1ccccc1,i,i,-4.7*,i,i,-11
Cc1ccccc1OCCNc1cc(N2CCNCC2)ccc1[N+](=O)[O-],x,i,-8.1*,i,i,-23
CCOc1ccc(CN(C(=O)c2oc3cc(C)ccc3c2C)C2CCS(=O)(=O)C2)cc1 (stereo unspecified),i,-6.7*,-2.3,i,i,-16
